Measured values taken from ChEMBL document CHEMBL1133176, “3-Aryl-[1,2,4]triazino[4,3-a]benzimidazol-4(10H)-ones: tricyclic heteroaromatic derivatives as a new class of benzodiazepine receptor ligands” (J Med Chem, 2000).
The source made the active and inactive calls. The rule behind the calls is not given here.

Columns and labels:
[1] = biological target: T1, GABA-A receptor; anion channel (Bos taurus) (UniProt P10063+P08220+P20237+P08219+P10064+P22300); experiment: Inhibition of […] [3H]- Ro.15-1788 binding to benzodiazepine receptors in bovine brain membrane.; format: cell membranes
Mus musculus [2] = experiment: Proconvulsant action measured as the dose required to induce convulsions in 50% of mice that had been previously given a subconvulsant dose of PTZ (40 mg/kg, sc); No effect at a hieghst dose of 250 mg/kg; format: functional, organism-based; design: dose 250 mg/kg
In short: (§1)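 Mice pretreated with a subconvulsant PTZ dose of 40 mg/kg sc. The dose inducing convulsions in 50% of animals was determined, with compounds tested up to 250 mg/kg. Values are means of at least three determinations, with ≤20% variation between experiments.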

Mus musculus [3] = experiment: Dose required to antagonise the convulsant action of PTZ (80 mg/kg, sc) in 50% mice; No effect at a highest dose of 250 mg/kg; format: functional, organism-based; design: dose 250 mg/kg
[4] = biological target: T1, GABA-A receptor; anion channel (Bos taurus); experiment: (§2) Inhibition of [35S]-TBPS binding to GABA-A central Benzodiazepine Receptor of bovine cerebral cortex membranes; format: tissue-based; design: concentration or dose not given beside the values; settings: concentration not given here
In short: (§3)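 [35S]TBPS binding run in the presence of GABA with compounds at 0.5 μM, on bovine brain membranes washed in Tris-citrate pH 7.4. […] Mean ± SE of three separate experiments.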

[5] = biological target: GABA-A receptor; anion channel; experiment: Displacement of [3H]- Ro.15-1788 from GABA-A central Benzodiazepine receptor (BzR) of Bovine cerebral cortex membrane; format: tissue-based, Bos taurus
Mus musculus [6] = experiment: Antagonism of Diazepam (2.5 mg/kg, ip) anticonvulsant effect in mice treated with PTZ (80 mg/kg, sc), No effect to 250 mg/kg dose; format: functional, organism-based; design: dose 250 mg/kg
In short: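 Mice received diazepam 2.5 mg/kg ip plus convulsant PTZ 80 mg/kg sc. The dose of test compound that antagonizes the anticonvulsant effect of diazepam was determined, with a highest dose of 250 mg/kg. Values are means of at least three determinations.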

[7] = biological target: T1, GABA-A receptor; anion channel (Bos taurus); experiment: Relative binding to GABA-A receptor in the presence and absence of GABA (GABA shift), Ki(-GABA)/Ki(+GABA); format: protein-complex assay
In short: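 Bovine brain membranes, frozen-thawed and washed in 50 mM Tris-citrate pH 7.4, used for displacement of radiolabeled antagonist [3H]Ro 15-1788. Ki reported as mean ± SEM of three determinations. GABA ratio taken as Ki without GABA divided by Ki with GABA.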

[8] = biological target: T1, GABA-A receptor; anion channel (Bos taurus); experiment: as §2; format: tissue-based; settings: concentration not given here; in short: as §3
Mus musculus [9] = experiment: Proconvulsant action measured as the dose required to induce convulsions in 50% of mice that had been previously given a subconvulsant dose of PTZ (40 mg/kg, sc); No effect at a highest dose of 250 mg/kg; format: functional, organism-based; design: dose 250 mg/kg; in short: as §1
Mus musculus [10] = experiment: Dose required by the compound in vivo to antagonise the convulsant action of PTZ (80 mg/kg, sc) in 50 % mice; format: functional
In short: (§4)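 Mice; anticonvulsant value is the dose protecting 50% of animals from convulsions caused by PTZ 80 mg/kg sc; diazepam antagonism measured as dose reversing the anticonvulsant effect of diazepam 2.5 mg/kg ip in mice given PTZ 80 mg/kg sc. Top test dose 250 mg/kg; means of at least three determinations (≤20% between-experiment difference).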

Mus musculus [11] = experiment: Proconvulsant action measured as the dose required to induce convulsions in 50% of mice that had been previously given a subconvulsant dose of PTZ (40 mg/kg, sc); format: functional
In short: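 Proconvulsant test in mice pretreated with subconvulsant PTZ 40 mg/kg sc; value is the dose inducing convulsions in 50% of animals. Highest test dose 250 mg/kg; means of at least three determinations, ≤20% difference between experiments.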

Mus musculus [12] = experiment: Antagonism of Diazepam (2.5 mg/kg, ip) anticonvulsant effect in mice treated with PTZ (80 mg/kg, sc); format: functional; in short: as §4
Mus musculus [13] = experiment: Dose required to antagonise the convulsant action of PTZ (80 mg/kg, sc) in 50% mice; No effect at a highest dose of 30 mg/kg; format: functional, organism-based; design: dose 30 mg/kg
Mus musculus [14] = experiment: Dose required to antagonise the convulsant action of PTZ (80 mg/kg, sc) in 50% mice; No effect at a highest dose of 100 mg/kg; format: functional, organism-based; design: dose 100 mg/kg
Mus musculus [15] = experiment: Proconvulsant action measured as the dose required to induce convulsions in 50% of mice that had been previously given a subconvulsant dose of PTZ (40 mg/kg, sc); No effect at a highest dose of 100 mg/kg; format: functional, organism-based; design: dose 100 mg/kg

Compound	inhibition [1] [%]	inhibition [4] [%]	Ki [5] [nM]	GABA ratio [7]	other results
Oc1c(-c2ccc(Cl)cc2)nnc2nc3ccccc3n12	34	–	–	–	–
Cc1ccc(-c2nnc3nc4ccccc4n3c2O)cc1	56	–	–	–	–
COc1ccc(-c2nnc3nc4ccccc4n3c2O)cc1	89	5	44	1.25	NE (Mus musculus [2]): inactive; NE (Mus musculus [3]): inactive; NE (Mus musculus [6]): inactive
Oc1c(-c2cccs2)nnc2nc3ccccc3n12	99	–	13	0.97	inhibition [8]: 28%; NE (Mus musculus [3]): inactive; NE (Mus musculus [6]): inactive; NE (Mus musculus [9]): inactive
CN1C(=O)CN=C(c2ccccc2)c2cc(Cl)ccc21 [DIAZEPAM]	–	–	–	–	ED50 (Mus musculus [10]): 0.4 mg/kg
COc1ccc(-c2nnc3n(C)c4ccccc4n3c2=O)cc1	53	–	–	–	–
Cn1c2ccccc2n2c(=O)c(-c3ccccc3)nnc12	92	66	860	1.7	ED50 (Mus musculus [10]): 60 mg/kg; NE (Mus musculus [6]): inactive; NE (Mus musculus [9]): inactive
O=C1CN=C(c2ccccc2Cl)c2cc([N+](=O)[O-])ccc2N1	–	100	–	–	–
Cn1c2ccccc2n2c(=O)c(-c3ccc(Cl)cc3)nnc12	30	–	–	–	–
Oc1c(-c2ccccc2)nnc2nc3ccccc3n12	97	35	53	1.2	NE (Mus musculus [3]): inactive; NE (Mus musculus [6]): inactive; NE (Mus musculus [9]): inactive
COc1ccc(-c2nnc3nc4ccccc4n3c2O)cc1OC	17	–	–	–	–
Cn1c2ccccc2n2c(=O)c(-c3cccs3)nnc12	63	–	–	–	–
COC(=O)c1cc2c(cn1)[nH]c1ccccc12 [BETA-CCM]	–	–	–	–	Proconvulsant action (Mus musculus [11]): 19.4; Diazepam antagonism (Mus musculus [12]): 0.02; NE (Mus musculus [13]): inactive
Oc1ccc(-c2nnc3nc4ccccc4n3c2O)cc1O	99	–	170	1.2	–
Cn1c2ccccc2n2c(=O)c(-c3ccco3)nnc12	68	–	–	–	–
Cc1nnc2nc3ccccc3n2c1O	26	–	–	–	–
Oc1cnnc2nc3ccccc3n12	11	–	–	–	–
Cc1ccc(-c2nnc3nc4ccccc4n3c2O)s1	83	–	115	0.96	–
Oc1c(-c2ccsc2)nnc2nc3ccccc3n12	85	–	107	1.2	–
CCOC(=O)c1ncn2c1CN(C)C(=O)c1cc(F)ccc1-2 [FLUMAZENIL]	–	15	0.09	0.9	NE (Mus musculus [14]): inactive; NE (Mus musculus [15]): inactive; Diazepam antagonism (Mus musculus [12]): 0.3
Oc1ccc(-c2nnc3nc4ccccc4n3c2O)cc1	99	15	74	0.87	–
Oc1c(-c2ccco2)nnc2nc3ccccc3n12	93	25	56	0.98	–
